Source: the RNAGym collection of RNA variant scans (doi:10.1002/anie.201605470)

B1: Osa-1-4 twister ribozyme (parent)
chain: CCGCCUAACACUGCCAAUGCCGGUCCCAAGCCCGGAUAAAAGUGGAGGGGGCGG

Variants of: B1
Assay: self-cleavage, relative activity (ratio to wild type); higher = more cleavage; co-transcriptional
Procedure, shortened: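 In vitro transcription at 37 °C for 2 h allowed the twister ribozyme to cleave itself as it was made. Its 54-nucleotide Oryza sativa template had been synthesised with 97 % wild-type base and 1 % of each other base at the 48 positions downstream of the cleavage site. A template-switching oligonucleotide was used for reverse transcription, followed by PCR amplification and deep sequencing. Whether reads carried upstream sequence set the cleavage status, and relative activity is the fraction cleaved normalised to wild type.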

| Variant | self-cleavage |
| --- | --- |
| A28U C25G | 0.05 |
| A28G G42C | 0.07 |
| A28G G42U | 0.04 |
| A28G G42A | 0.1 |
| A28C U37C | 1.01 |
| A28C U37A | 0.74 |
| A28C U37G | 0.98 |
| A28C G48U | 0.07 |
| A28C G48A | 0.09 |
| A28C G48C | 0.08 |
| A28C G49U | 0.13 |
| A28C G49A | 0.16 |
| A28C G49C | 0.07 |
| A28G G30U | 0.05 |
| A28G G30C | 0.04 |
| A28G G30A | 0.05 |
| A28U G45U | 0.07 |
| A28U G45C | 0.06 |
| A28U G45A | 0.09 |
| A28U | 0.96 |
| A28G | 0.48 |
| A28U A36C | 0.21 |
| A28U A36G | 0.99 |
| A28U A36U | 0.94 |

| Variant | self-cleavage |
| --- | --- |
| A28G C11G | 0.06 |
| A28G C11A | 0.09 |
| A28G C11U | 0.16 |
| A28G G50C | 0.14 |
| A28G G50A | 0.28 |
| A28G G50U | 0.23 |
| A28C G54A | 0.91 |
| A28C G54U | 0.95 |
| A28C G54C | 0.86 |
| A28U C33G | 0.05 |
| A28U C33U | 0.49 |
| A28U C33A | 0.08 |
| A28U G48A | 0.06 |
| A28U G48U | 0.06 |
| A28U G48C | 0.06 |
| A28U U37A | 0.68 |
| A28U U37G | 0.97 |
| A28U U37C | 0.97 |
| A28U G23A | 0.14 |
| A28U G23C | 0.05 |
| A28U G23U | 0.07 |
| A28G C14G | 0.15 |
| A28G C14A | 0.05 |
| A28G C14U | 0.11 |

| Variant | self-cleavage |
| --- | --- |
| A28G U24G | 0.02 |
| A28G U24C | 0.07 |
| A28G U24A | 0.06 |
| A28U C9A | 0.16 |
| A28U C9G | 0.35 |
| A28U C9U | 0.57 |
| A28C U43C | 0.33 |
| A28C U43A | 0.72 |
| A28C U43G | 0.32 |
| A28U U18C | 0.73 |
| A28U U18G | 0.91 |
| A28U U18A | 0.91 |
| A28C G42C | 0.12 |
| A28C G42A | 0.43 |
| A28C G42U | 0.08 |
| A28U G54C | 0.71 |
| A28U G54U | 0.72 |
| A28U G54A | 0.66 |
| A28U A41G | 0.29 |
| A28U A41U | 0.93 |
| A28U A41C | 0.79 |
| A28G G34U | 0.1 |
| A28G G34A | 0.21 |
| A28G G34C | 0.08 |

| Variant | self-cleavage |
| --- | --- |
| A28U A7U | 0.07 |
| A28U A7G | 0.13 |
| A28U A7C | 0.04 |
| A28G C25G | 0.09 |
| A28G C25U | 0.11 |
| A28G C25A | 0.04 |
| A28C G22C | 0.08 |
| A28C G22A | 0.68 |
| A28C G22U | 0.4 |
| A28U G19U | 0.13 |
| A28U G19A | 0.24 |
| A28U G19C | 0.07 |
| A28C U24C | 0.18 |
| A28C U24A | 0.14 |
| A28C U24G | 0.05 |
| A28U C20G | 0.09 |
| A28U C20A | 0.9 |
| A28U C20U | 0.95 |
| A28U C31G | 0.07 |
| A28U C31U | 0.19 |
| A28U C31A | 0.03 |
| A28U U43A | 0.28 |
| A28U U43G | 0.15 |
| A28U U43C | 0.15 |

| Variant | self-cleavage |
| --- | --- |
| A28U C21U | 0.93 |
| A28U C21G | 0.07 |
| A28U C21A | 0.16 |
| A28G G48A | 0.04 |
| A28G G48C | 0.05 |
| A28G G48U | 0.04 |
| A28G C32U | 0.05 |
| A28G C32G | 0.08 |
| A28G C32A | 0.06 |
| A28U G34U | 0.28 |
| A28U G34A | 0.39 |
| A28U G34C | 0.18 |
| A28G G23A | 0.13 |
| A28G G23C | 0.04 |
| A28G G23U | 0.05 |
| A28C G51C | 0.12 |
| A28C G51A | 0.24 |
| A28C G51U | 0.28 |
| A28G G13A | 0.05 |
| A28G G13U | 0.01 |
| A28G G13C | 0.03 |
| A28G C52G | 0.32 |
| A28G C52A | 0.2 |
| A28G C52U | 0.46 |

| Variant | self-cleavage |
| --- | --- |
| A28U C11A | 0.27 |
| A28U C11G | 0.12 |
| A28U C11U | 0.7 |
| A28U A40U | 0.2 |
| A28U A40C | 0.04 |
| A28U A40G | 0.24 |
| A28G C15A | 0.08 |
| A28G C15G | 0.23 |
| A28G C15U | 0.08 |
| A28G C31G | 0.09 |
| A28G C31A | 0.02 |
| A28G C31U | 0.08 |
| A28U G51C | 0.08 |
| A28U G51U | 0.2 |
| A28U G51A | 0.28 |
| A28G G54C | 0.14 |
| A28G G54U | 0.27 |
| A28G G54A | 0.15 |
| A28G G44C | 0.12 |
| A28G G44A | 0.1 |
| A28G G44U | 0.11 |
| A28U G22A | 0.34 |
| A28U G22U | 0.2 |
| A28U G22C | 0.06 |

| Variant | self-cleavage |
| --- | --- |
| A28U C15A | 0.11 |
| A28U C15G | 0.14 |
| A28U C15U | 0.1 |
| A28C G50C | 1 |
| A28C G50U | 0.98 |
| A28C G50A | 0.81 |
| A28C G19U | 0.35 |
| A28C G19A | 0.79 |
| A28C G19C | 0.23 |
| A28U G42A | 0.16 |
| A28U G42U | 0.06 |
| A28U G42C | 0.09 |
| A28C G13U | 0.03 |
| A28C G13C | 0.02 |
| A28C U18G | 1.01 |
| A28C U18C | 0.72 |
| A28C U18A | 0.96 |
| A28C U12C | 0.34 |
| A28C U12A | 0.89 |
| A28C U12G | 0.15 |
| A28G G35A | 0.21 |
| A28G G35U | 0.15 |
| A28G G35C | 0.09 |
